The first experiment is filed under the species Homo sapiens. Briefly: Selectivity for human EAAT3 over human EAAT2 expressed in mouse C17.2 cells. Format: cell-based.
Compound `N[C@H](C(=O)O)[C@H](Cc1ccccc1)C(=O)O` yielded a fold change (FC) of 10.

For a further experiment, the species on record is Homo sapiens. Briefly: Selectivity for human EAAT3 over human EAAT1 expressed in mouse C17.2 cells. The experiment is classed as cell-based.
`N[C@H](C(=O)O)[C@H](Cc1ccccc1)C(=O)O` gave a fold change (FC) of 10.

The next experiment deals with T1, Excitatory amino acid transporter 3 (Homo sapiens) (UniProt P43005).
T1 sequence (whole entry): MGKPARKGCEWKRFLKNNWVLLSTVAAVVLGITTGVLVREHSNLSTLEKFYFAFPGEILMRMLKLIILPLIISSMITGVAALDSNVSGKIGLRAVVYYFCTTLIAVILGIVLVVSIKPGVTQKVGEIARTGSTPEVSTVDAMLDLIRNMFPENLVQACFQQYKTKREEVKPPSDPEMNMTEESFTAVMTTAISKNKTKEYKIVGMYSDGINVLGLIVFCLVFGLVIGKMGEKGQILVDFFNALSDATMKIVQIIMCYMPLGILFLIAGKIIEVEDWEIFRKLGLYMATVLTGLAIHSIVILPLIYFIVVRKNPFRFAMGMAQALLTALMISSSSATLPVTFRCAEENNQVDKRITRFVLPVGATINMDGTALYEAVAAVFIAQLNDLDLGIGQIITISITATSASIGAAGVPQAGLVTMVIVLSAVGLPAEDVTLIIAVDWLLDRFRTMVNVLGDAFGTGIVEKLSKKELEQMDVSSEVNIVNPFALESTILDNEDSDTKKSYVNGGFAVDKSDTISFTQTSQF
Briefly: Residual [3H]D-aspartate uptake at human EAAT3 expressed in mouse C17.2 cells at 100 uM relative to control.
In turn, `Cc1cccc(CC(C(=O)O)[C@H](N)C(=O)O)c1` (mixture of isomers) registered a residual activity of 33%. Consider `Cc1cc(C)cc(CC(C(=O)O)[C@H](N)C(=O)O)c1` (mixture of isomers), for which the residual activity is 36%. Still for that read-out and setting: next, `N[C@H](C(=O)O)C(Cc1ccccc1)C(=O)O` (stereo not given in full): 4%. Same read-out and setting: next, `N[C@H](C(=O)O)C(Cc1ccc(F)cc1)C(=O)O` (mixture of isomers): 7%; `N[C@H](C(=O)O)C(Cc1cccc(Br)c1)C(=O)O` (mixture of isomers): 8%; `N[C@H](C(=O)O)C(Cc1cccc(F)c1)C(=O)O` (stereo not given in full): 0%. In turn, `N[C@H](C(=O)O)C(Cc1c(Cl)cccc1Cl)C(=O)O` (stereo not given in full) showed a residual activity of 86%.

In turn, `N[C@H](C(=O)O)C(Cc1ccc2ccccc2c1)C(=O)O` (stereo not given in full) yielded a residual activity of 68%. The compound `N[C@H](C(=O)O)C(Cc1cccc([N+](=O)[O-])c1)C(=O)O` (mixture of isomers) returned a residual activity of 29%. The compound `N[C@H](C(=O)O)C(Cc1ccc([N+](=O)[O-])cc1)C(=O)O` (stereo not given in full) registered a residual activity of 65%. Turning to `N[C@H](C(=O)O)[C@H](Cc1ccccc1)C(=O)O`, the residual activity came to 1%.

The next experiment has as its target T2, Excitatory amino acid transporter 3 (Homo sapiens, UniProt P43005).
T2 sequence (P43005 whole entry): T1 sequence (whole entry)
Briefly: Displacement of [3H]D-aspartate from human EAAT3 expressed in mouse C17.2 cells. Format: cell-based. The procedure, abridged: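 C17.2 neuroprogenitor cells (passages 10–20) seeded at 5 × 10^4/well, transiently transfected with human EAAT3 plasmid 24 h after plating, assayed 24 h later. Cells preincubated 5 min at 37°C in HEPES-buffered saline, pH 7.4, then given 1 µM 3H-D-aspartate with varying inhibitor concentrations. Rinsed with ice-cold buffer after uptake and read by scintillation counting. Corrected for 4°C background. IC50 from a one-site fit, ±SEM.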
On to `N[C@H](C(=O)O)[C@H](Cc1cccc(F)c1)C(=O)O`, for which the IC50 came to 2.46 µM. In turn, `N[C@H](C(=O)O)[C@@H](Cc1cccc(F)c1)C(=O)O` returned an IC50 of 21.1 µM.
